CRFBP-R2 block: antagonists of CRF-BP/CRF-R2 complex, primary screen, cell-based, HEK293, calcium dye fluorescence, uHTS; CRF-induced calcium fluorescence; inhibition, % at 11.8 µM; 350,000 compounds, 0.59% hits; AID 588475, 2011;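 active means inhibition of the ligand-induced calcium signal above about 50% at the single tested concentration, limit read from the data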
CRFBP-R2 agonist: agonists of CRF-BP/CRF-R2 complex, primary screen, cell-based, HEK293, calcium dye fluorescence, uHTS. CRF-binding protein / CRF receptor 2 complex (human). calcium dye fluorescence (FLIPR); percent of saturating CRF peptide response. activation, % at 13.2 µM. 350,000 compounds, 0.46% hits;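 active means activation of at least 50%, plus an integration ratio under a set limit after plate pattern correction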
UCH37 inh: inhibitors of human UCH37 deubiquitinase, primary screen, biochemical, Ub-AMC cleavage, fluorescence; Ubiquitin carboxyl-terminal hydrolase isozyme L5 (Homo sapiens), Q9Y5K5; purified proteasome/UCH37; inhibition, % (concentration not given with the values); 330,000 compounds, 0.33% hits; AID 588478, 2011;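 active means mean inhibition over replicate wells above about 20%, limit read from the data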
Target sequence (Q9Y5K5 whole entry, looked up): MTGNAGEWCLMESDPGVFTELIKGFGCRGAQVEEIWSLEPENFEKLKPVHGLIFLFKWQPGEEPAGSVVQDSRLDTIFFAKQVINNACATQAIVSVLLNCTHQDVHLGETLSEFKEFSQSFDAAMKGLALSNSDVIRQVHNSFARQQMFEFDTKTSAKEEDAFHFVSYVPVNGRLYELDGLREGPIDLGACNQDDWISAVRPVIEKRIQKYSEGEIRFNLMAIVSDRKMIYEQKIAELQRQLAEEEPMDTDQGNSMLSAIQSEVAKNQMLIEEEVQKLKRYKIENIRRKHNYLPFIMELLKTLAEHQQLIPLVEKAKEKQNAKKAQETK
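System: Proteasome-associated human UCH37 deubiquitinase; Input: 0.15 nM proteasome in added enzyme buffer; Also added: Ub-AMC substrate from 1 µM stock; Incubation: 30 min compound-proteasome preincubation then 25 min substrate reaction, room temperature; Detection: fluorescence, ex 355 nm, em 460 nm; Read-out: % inhibition of Ub-AMC cleavage fluorescence; Benchmarks: no-proteasome and no-compound wells.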
H9c2 protect: cardioprotection against H2O2-induced cell death, primary screen, uHTS, H9c2 cells, ATPLite luminescence. 360,000 compounds, 0.63% hits. AID 588492, 2011. protection from H2O2 cell death, % at 20 µM. H9c2 cardiomyocytes, H2O2 injury protection, 2 h;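 active means compounds giving at least 50% protection of heart cells from peroxide-induced death in the single-dose screen, raw or plate-pattern-corrected value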
iPSC survival up: enhancers of single-cell hiPSC survival, primary screen, ATPlite luminescence. 100% = ROCK inhibitor wells, 0% = DMSO. survival enhancement, % at 20 µM. 360,000 compounds, 0.044% hits. AID 602274, 2012; in the data active means survival enhancement above about 18%;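 further: cells exposed to compounds for 16 hours before the ATP read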
MIN6 prolif: inducers of MIN6 beta-cell proliferation, primary screen, ATP luminescence, uHTS. MIN6 cells proliferation, ATPlite luminescence, 48 h; cells starved in 0.2% serum; 100% = growth in 10% serum. proliferation, % at 10 µM. 330,000 compounds, 0.29% hits. AID 2380, 2010;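 active means compounds whose signal lies at least 3.5 SD above the mean of all wells on their plate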
Hits are given with their value; . = inactive; / = not tested or not shown. The list is not random: actives were taken first. Their share in the collection is about 2.1%.

SMILES	CRFBP-R2 block	CRFBP-R2 agonist	UCH37 inh	H9c2 protect	iPSC survival up	MIN6 prolif
COc1ccc(-c2cc(-c3ccccc3)nc(SC(C)C(=O)O)c2C#N)cc1 (stereo unspecified)	.	.	.	.	.	.
COc1cc(/C=C(/C#N)c2nc3ccccc3[nH]2)ccc1OCC(=O)Nc1ccccc1C	.	.	.	.	.	.
COc1cccc(C(=O)Nc2nnc(-c3ccc(Cl)cc3)o2)c1	.	.	.	67	.	.
CCN(Cc1ccccc1)C(=O)CN1C(=O)COc2ccc(S(=O)(=O)N3CCCCCC3)cc21	.	.	.	.	.	.
Cc1nnc(SCC(=O)NN=Cc2cc(Cl)c(O)c(Cl)c2)s1	/	/	.	/	/	/
NC(=O)c1ccccc1OCC(=O)NC12CC3CC(CC(C3)C1)C2	.	.	.	56	.	.
COc1cc(OC)cc(C(=O)NNC(=O)CCc2nc3ccccc3c(=O)[nH]2)c1	.	.	.	56	.	.
COc1ccc(N=C2C(=O)Nc3c(C)cccc32)cc1	94	.	.	.	.	.
CC(C)NC(=S)NN=C1CCCCC1C1CCCCC1 (stereo unspecified)	/	/	.	/	/	/
CC1CC(C)(C)NC(=S)N1CCC(=O)Nc1ccc2c(c1)OCCO2 (stereo unspecified)	.	.	.	68.6	.	.
O=C(Nc1cccc(N=Cc2cc(Br)cc(Br)c2O)c1)c1ccco1	.	.	.	51	.	/
CN(C)c1ccc(/C=C2\Oc3ccc(C#Cc4cccc(N)c4)cc3C2=O)cc1	.	80	.	.	.	.
Cc1ccc(CCNC(=O)C2CCC(=O)N2C2CCCC2)cc1 (stereo unspecified)	62	.	.	.	.	.
Cc1nn(-c2cc(C(F)(F)F)ccc2Cl)c2nc(C(Cl)(Cl)Cl)[nH]c(=O)c12	52	.	.	.	.	.
C=C(C)COc1ccc(-c2n[nH]c(C)c2Oc2ccccc2OC)c(O)c1	.	.	35	.	.	.
COc1ccc2[nH]c(=O)c(CNc3cccc(C)c3)cc2c1	.	.	.	.	.	.
CC1(C)CC(=O)CC(=NNC(=O)COc2ccc3ccccc3c2Br)C1	/	/	.	/	/	/
Cc1onc(-c2ccccc2)c1C(=O)NNC(=S)NC(=O)/C=C/c1ccccc1	.	65.5	.	.	.	.
CC(C)(C)c1ccc(-n2nc(C#N)c(Cl)cc2=O)cc1	.	51	.	.	.	.
CC(C)NC(=O)Nc1cccc2c1O[C@H](CN(C)C(=O)NC(C)C)[C@@H](C)CN([C@H](C)CO)C2=O	.	.	20	.	.	.
CCOC(=O)C1=C(C)N=c2s/c(=C/c3cccc([N+](=O)[O-])c3O)c(=O)n2C1c1ccc(OC)cc1OC (stereo unspecified)	59	.	/	.	.	.
O=C1CCCC(=NNC(=O)c2ccc(NS(=O)(=O)c3ccc(Br)cc3)cc2)C1	/	/	.	/	/	/
Cc1ccc(CNC(=O)c2cc(-c3ccccc3)n(Cc3cc(C)no3)n2)cc1	.	.	23.5	.	.	.
CC(=O)c1ccc(C(=O)Nc2nnc(-c3ccc(Cl)cc3)o2)cc1	.	.	.	66	.	.
Cn1c(SCC(=O)N/N=C/c2cc([N+](=O)[O-])ccc2O)nnc1-c1ccccc1	.	62	/	.	.	.
COc1ccc(C=NN2C(=N)SCC2=O)cc1	/	/	.	/	/	/
CC(C)OC(=O)c1ccc(NC(=O)c2ccccc2)cc1	.	.	.	.	.	.
CC(C)CN(CC(C)C)C(=O)CCCC(=O)N(CC(C)C)CC(C)C	53	.	.	.	.	.
O=C(CN1C(=O)CSc2ccccc21)NN=Cc1ccco1	/	/	.	/	/	/
CC(/C=C/c1ccco1)=NNC(=O)C1COc2ccccc2O1 (stereo unspecified)	/	/	.	/	/	/
